Consider two compounds from publication PMC6489120 (Journal of medicinal chemistry, 2018).

Usually solubility stands for the concentration that dissolves in the medium under given conditions. Low readings indicate a poorly soluble substance, high ones a readily soluble substance. As usually defined, the Cmax is the peak of the concentration-time curve.

The nature of one data set: aqueous solubility. It counts as physicochemical. The following applies: aqueous solution.
A short description of data set [1]: full pharmacokinetics in mice. To be noted: Balb/c, mouse, plasma, po, 25 mg/kg. It counts as in vivo. The essentials:
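Balb/c mice dosed orally at 25 mg/kg (iv arm 5.0 mg/kg), test compound in 20% (v/v) PCP and 70% (v/v) PBS. Blood taken 0, 5, 15, 30 min and 1, 2, 4, 6, 8, 24 h post-dose and centrifuged; plasma held at −80 °C. Plasma levels by LC−MS/MS (C18, formic acid/CH3CN gradient, positive-ion MRM); parameters by noncompartmental analysis.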

The target in the next data set is CECR2 (Homo sapiens, UniProt Q9BXF3). Kind of data set: DiscoverX BROMOscan. It counts as binding. The following applies: BROMOscan Kd.
Sequence of CECR2 (Q9BXF3 424-538 limits assumed): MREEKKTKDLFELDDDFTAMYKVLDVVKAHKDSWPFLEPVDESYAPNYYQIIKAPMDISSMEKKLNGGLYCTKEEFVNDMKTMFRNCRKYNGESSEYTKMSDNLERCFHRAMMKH
Data set [2] can be described thus: animal weight and signs of toxicity in efficacy studies. It is filed as in vivo. To be noted: all the three dose-schedules tested.
The target of a further data set is CREBBP (Homo sapiens, UniProt Q92793). Nature of the data set: DiscoverX BROMOscan. The following applies: BROMOscan Kd. It counts as binding.
Sequence of CREBBP (Q92793 1081-1197 limits assumed): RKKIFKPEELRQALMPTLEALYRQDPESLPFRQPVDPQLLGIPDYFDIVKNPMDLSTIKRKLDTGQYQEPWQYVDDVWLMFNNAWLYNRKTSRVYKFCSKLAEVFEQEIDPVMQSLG
For another data set, the system named is other 371 kinases. Kind of data set: kinase panel by Reaction Biology. It counts as biochemical. To be noted: at 3 µM.
Data set [3] concerns 23 other non-BET family bromodomain containing proteins. Nature of the data set: DiscoverX BROMOscan, other non-BET bromodomains summary. The following applies: at concentrations of 3–4 µM. It counts as binding.
The next data set concerns the target T1, EP300 (Homo sapiens, UniProt Q09472).
T1 sequence (Q09472 1040-1161 limits assumed): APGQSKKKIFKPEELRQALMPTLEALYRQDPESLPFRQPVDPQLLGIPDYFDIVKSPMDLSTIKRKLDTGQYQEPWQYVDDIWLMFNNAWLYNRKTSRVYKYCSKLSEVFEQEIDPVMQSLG
Kind of data set: DiscoverX BROMOscan. It counts as binding. To be noted: BROMOscan Kd.

The target in another data set is BRD4 BD1 (Homo sapiens, UniProt O60885). Nature of the data set: fluorescence polarization binding assay, BRD4 BD1. To be noted: relative to compound 24. The procedure, abridged: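 Binding measured by fluorescence polarization against recombinant human BRD4 BD1 (residues 44−168), using the group's previously established FP assay.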
(In general: Fluorescence polarisation rises when a labelled molecule tumbles more slowly, as on binding a larger partner.)

≈ marks a conversion by molar mass, not a printed value.

`COc1cc2c(cc1-c1c(C)noc1C)[nH]c1nc(C)nc(Nc3cc(C4CC4)nn3C)c12` [Compound 28, N-(3-Cyclopropyl-1-methyl-1H-pyrazol-5-yl)-7-(3,5-dimethylisoxazol-4-yl)-6-methoxy-2-methyl-9H-pyrimido[4,5-b]indol-4-amine]: the solubility in “aqueous solubility” (pH 3, aqueous buffer) was determined as 19.5 ± 5.5 µM (≈ 8.65 µg/mL); in the data set “aqueous solubility” (pH 11, aqueous buffer) it was 14 ± 0.5 µM (≈ 6.21 µg/mL). Moreover, in data set [1], the Cmax was found to be 6.4 µM. On CECR2, the “selectivity for BET bromodomains over CRCR2” value is reported as over 50 fold. For the same compound, the “other signs of toxicity” value in data set [2] is given as “does not cause other signs of toxicity”. Moreover, the weight loss entry in data set [2] was “no more than 5%”. The “selectivity for BET bromodomains over CREBBP” value on CREBBP is recorded as over 20 fold. The “inhibition against other 371 kinases” value with other 371 kinases is reported as “no appreciable inhibition”. Further, the “binding affinity to 23 other non-BET bromodomain containing proteins” value in data set [3] is on record as “no appreciable binding affinity”. In addition, the “selectivity for BET bromodomains over EP300” value on EP300 was over 50 fold.

As to `COc1cc2c(cc1-c1c(C)noc1C)[nH]c1nc(C)nc(Nc3c(C)c(C4CC4)nn3C)c12` [Compound 37, N-(3-Cyclopropyl-1,4-dimethyl-1H-pyrazol-5-yl)-7-(3,5-dimethylisoxazol-4-yl)-6-methoxy-2-methyl-9H-pyrimido[4,5-b]indol-4-amine], the “times less potent than 24 in binding to BRD4 BD1” value at BRD4 BD1 is recorded as over 5 times.
